Measurements of several laboratories.
Compare with care: the assays were run in different laboratories.
Target: Death-associated protein kinase 2 (DAPK2, Homo sapiens, UniProt Q9UIK4)

SMILES	effect on	mode	technique	concentration	endpoint	result
O=C1NC(=O)c2cc(Nc3ccc(F)cc3)c(Nc3ccc(F)cc3)cc21	cell-free assay	–	–	0.5 µM	remaining signal	96.7%
CCN(CC)CCNC(=O)c1c(C)[nH]c(/C=C2\C(=O)Nc3ccc(F)cc32)c1C	enzyme activity	inhibitor	–	0.3 µM	inhibition	30%
Cc1cnc(NC2CCOCC2)nc1-n1cnc(C(=O)NC(CN)c2cc(F)cc(Cl)c2)c1 (stereo not shown)	enzyme activity	inhibitor	radiometric	1 µM	remaining activity	108%
CN1CC(Oc2cnc(C#N)cc2-c2ccn3nc(NC(=O)C4CC4)cc3c2)C1	enzyme activity	inhibitor	–	1 µM	inhibition	0%
COc1ccc2c(c1)O[C@@H](c1ccc(OC)c(OC)c1)C[C@H]2NC(=O)C1(c2ccc3c(c2)OC(F)(F)O3)CC1	cell-free assay	–	competition with immobilised ligand	1 µM	remaining binding	98%
Cc1ccc(Nc2nccc(N(C)c3ccc4c(C)n(C)nc4c3)n2)cc1S(N)(=O)=O	enzyme activity	inhibitor	–	0.3 µM	inhibition	1%
O=C(Nc1ccc(Oc2ccc(F)cc2)cc1)N1CCc2ncccc2[C@H]1c1ccc(F)cc1	cell-free assay	–	competition with immobilised ligand	1 µM	remaining binding	100%
Cc1ccc(NC(=O)c2ccc(C)c(C(F)(F)F)c2)cc1C#Cc1nn(C2CCC(O)CC2)c2ncnc(N)c12 (stereo not shown)	cell-free assay	–	–	10 µM	remaining signal	95%
CC(C)(O)c1cncc(-c2nc3ccc(F)cc3n2C2CC2)c1	cell-free assay	–	competition with immobilised ligand	1 µM	remaining binding	100%
N#CCCc1ccc2c(c1)-c1[nH]c3ccc([N+](=O)[O-])cc3c1CC(=O)N2	cell-free assay	–	–	0.5 µM	remaining signal	96.5%
CS(=O)(=O)NCC[C@H](NC(=O)c1cncc2c1cnn2-c1ccc(F)cc1)c1ccnc(S(C)(=O)=O)c1	cell-free assay	–	competition with immobilised ligand	1 µM	remaining binding	100%
CNC(=O)c1cc(Oc2ccc(NC(=O)Nc3ccc(Cl)c(C(F)(F)F)c3)cc2)ccn1	enzyme activity	inhibitor	–	10 µM	inhibition	6%
CO[C@@H](C)c1c(Nc2ccc([C@@H](N(C)C(=O)C3CCS(=O)(=O)CC3)C(F)(F)F)cc2)cnc2cc(Cl)nn12	binding	–	competition with immobilised ligand	1 µM	remaining binding	41%
Cc1ccc(C(=O)Nc2ccc(CN3CCN(C)CC3)c(C(F)(F)F)c2)cc1C#Cc1cnc2cccnn12	enzyme activity	inhibitor	–	23.5 nM	remaining activity	100%
Cc1sc(C(=O)NC2COC2)cc1-n1cc(NC(=O)Nc2c(F)cccc2Cl)cn1	enzyme activity	inhibitor	–	10 µM	remaining activity	99.5%
CC(C)(C)c1nc2c(s1)c1nc(N)ncc1c1ccc(NS(=O)(=O)c3c(F)cccc3F)c(F)c12	enzyme activity	inhibitor	radiometric	1 µM	remaining activity	81%
